According to ChEMBL document CHEMBL4261533, “Identification of potent cholecystokinin-B receptor antagonists: synthesis, molecular modeling and anti-cancer activity against pancreatic cancer cells” (Medchemcomm, 2017):
Calls of active or inactive are those of the source. No cut-off for these calls is given here.

Columns and labels:
MIA PaCa-2 [1] = assay: Cytotoxicity against human MIAPaCa2 cells assessed as reduction in cell viability after 24 hrs by MTT assay; format: functional, cell-based; details: MIA PaCa-2, 24 h
How it was run: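 MiaPaca-2 cells seeded at 1000/well, incubated 24 h at 37 °C, 5% CO2, then exposed to varying compound concentrations in 200 μL standard growth medium for 24 h. MTT (5 mg/mL stock in PBS) added for 4 h at 37 °C. Formazan dissolved in DMSO, absorbance read at 540 nm. IC50 taken from dose–response graphs.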

MIA PaCa-2 [2] = assay: Cytotoxicity against human MIAPaCa2 cells assessed as reduction in cell viability at 1 to 10 uM after 72 hrs by MTT assay; format: functional, cell-based
[3] = target: T1, Gastrin/cholecystokinin type B receptor (Rattus norvegicus, UniProt P30553); assay: Displacement of [125I]-BH-CCK-8 from CCK-B receptor in rat cerebral cortex plasma membrane after 1 hr by liquid scintillation counting method; format: cell membranes
T1 sequence (P30553 whole entry): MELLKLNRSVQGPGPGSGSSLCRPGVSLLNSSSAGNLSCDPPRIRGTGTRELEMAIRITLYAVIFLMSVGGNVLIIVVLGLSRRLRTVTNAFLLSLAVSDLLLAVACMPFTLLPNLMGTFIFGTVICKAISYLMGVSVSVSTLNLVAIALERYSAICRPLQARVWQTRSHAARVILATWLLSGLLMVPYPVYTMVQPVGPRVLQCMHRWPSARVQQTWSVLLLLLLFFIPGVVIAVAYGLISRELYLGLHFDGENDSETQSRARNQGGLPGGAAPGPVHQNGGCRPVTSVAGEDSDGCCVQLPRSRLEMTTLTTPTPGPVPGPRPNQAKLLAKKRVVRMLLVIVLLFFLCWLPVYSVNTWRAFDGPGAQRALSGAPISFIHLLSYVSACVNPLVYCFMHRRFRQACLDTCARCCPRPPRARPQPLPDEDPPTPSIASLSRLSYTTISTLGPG
How it was run: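 Rat cerebral cortex plasma membrane (100 μg per tube), receptor solubilized in detergent. Non-specific binding defined with 1 μM unlabeled CCK-8s. Bound and free ligand separated on filter mats, counted by liquid scintillation. IC50 by non-linear least-squares fitting.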

MIA PaCa-2 [4] = assay: Inhibition of boc-pentagastrin-induced cell proliferation in human MIAPaCa2 cells at 1 to 10 uM up to 120 hrs by MTT assay; format: functional, cell-based
How it was run: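 MiaPaca-2 cells seeded at 4000/well in 10% FCS-DMEM, then made quiescent for 24 h in incomplete medium. Boc-pentagastrin and/or antagonist (1 or 10 μM) added in incomplete medium; medium with the same concentrations replaced daily. MTT read after 48–120 h, absorbance at 540 nm. DMSO control at each time point set as 100%.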

[5] = target: T2, Gastrin/cholecystokinin type B receptor (Mus musculus) (UniProt P56481); assay: Inhibition of CCK-B receptor in lumen perfused albino mouse stomach assessed as reduction in boc-pentagastrin-induced gastric acid secretion at 100 nM after 45 mins relative to control; format: functional
T2 sequence (whole entry): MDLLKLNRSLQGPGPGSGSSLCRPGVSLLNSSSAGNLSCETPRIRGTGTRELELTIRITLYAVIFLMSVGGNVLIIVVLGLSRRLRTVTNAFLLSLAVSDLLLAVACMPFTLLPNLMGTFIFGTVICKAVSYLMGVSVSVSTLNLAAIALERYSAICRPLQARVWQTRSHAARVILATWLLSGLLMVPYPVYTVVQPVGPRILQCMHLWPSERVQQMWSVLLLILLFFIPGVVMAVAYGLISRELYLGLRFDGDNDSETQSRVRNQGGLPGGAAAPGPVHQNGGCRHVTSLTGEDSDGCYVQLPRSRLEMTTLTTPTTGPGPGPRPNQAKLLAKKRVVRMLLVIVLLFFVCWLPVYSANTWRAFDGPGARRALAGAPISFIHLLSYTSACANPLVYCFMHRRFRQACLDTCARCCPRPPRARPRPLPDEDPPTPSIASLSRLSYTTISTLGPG
How it was run: (§1)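 Whole stomach excised from albino mice (25–30 g), lumen-perfused in an organ bath. Effluent pH monitored continuously with a pH probe. Acid output driven by sub-maximal Boc-pentagastrin (10 nM), measured before and 45 min after incubation with test compound. Percentage inhibition calculated.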

[6] = target: T2, Gastrin/cholecystokinin type B receptor (Mus musculus); assay: Inhibition of CCK-B receptor in lumen perfused albino mouse stomach assessed as reduction in boc-pentagastrin-induced gastric acid secretion after 45 mins relative to control; format: functional; how it was run: as §1
[7] = target: T2, Gastrin/cholecystokinin type B receptor (Mus musculus); assay: Inhibition of CCK-B receptor in lumen perfused albino mouse stomach assessed as reduction in boc-pentagastrin-induced gastric acid secretion at 300 nM after 45 mins relative to control; format: functional; how it was run: as §1
[8] = target: T2, Gastrin/cholecystokinin type B receptor (Mus musculus); assay: Inhibition of CCK-B receptor in lumen perfused albino mouse stomach assessed as reduction in boc-pentagastrin-induced gastric acid secretion at 1 uM after 45 mins relative to control; format: functional; how it was run: as §1
[9] = target: T3, Gastrin/cholecystokinin type B receptor (Homo sapiens, UniProt P32239); assay: Displacement of [125I]-gastrin17 from CCK-B receptor (unknown origin)
T3 sequence (P32239 whole entry): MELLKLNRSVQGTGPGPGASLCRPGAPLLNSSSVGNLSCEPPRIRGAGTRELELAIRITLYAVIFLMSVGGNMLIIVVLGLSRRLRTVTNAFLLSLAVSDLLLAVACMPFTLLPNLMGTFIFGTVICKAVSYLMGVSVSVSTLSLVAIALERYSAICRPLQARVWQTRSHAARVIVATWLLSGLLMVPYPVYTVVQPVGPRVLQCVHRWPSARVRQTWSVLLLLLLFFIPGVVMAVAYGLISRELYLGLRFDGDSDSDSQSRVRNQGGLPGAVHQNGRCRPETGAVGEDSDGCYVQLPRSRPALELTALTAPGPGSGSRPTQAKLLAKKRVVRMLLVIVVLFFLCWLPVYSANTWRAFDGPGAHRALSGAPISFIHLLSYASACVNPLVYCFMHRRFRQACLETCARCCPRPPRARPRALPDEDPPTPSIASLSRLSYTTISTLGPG

IC50 [3] | inhibition [5] | inhibition [6] | inhibition [7] | inhibition [8] | SMILES | IC50 (MIA PaCa-2 [1]) | Activity (MIA PaCa-2 [2]) | inhibition (MIA PaCa-2 [4]) | IC50 [9]
2 nM | 39% | Dose-dependent effect |  |  | CCOc1ccc(-n2c(NNC(=S)Nc3ccc(Br)cc3)nc3ccccc3c2=O)cc1 | 10000 nM | Active | Active | 
384 nM | 58% | Dose-dependent effect |  |  | O=C1Nc2ccccc2/C1=N/Nc1nc2ccccc2c(=O)n1-c1cccc(Cl)c1 | 92000 nM |  |  | 
0.2 nM | 39% | Dose-dependent effect |  |  | O=C(O)c1cccc(NC(=S)NNc2nc3ccccc3c(=O)n2-c2ccc(Br)cc2)c1 | 200000 nM |  |  | 
9.71 nM | 53% | Dose-dependent effect |  |  | CCOc1ccc(NC(=S)NNc2nc3ccccc3c(=O)n2-c2ccc(Cl)cc2)cc1 | 80000 nM |  |  | 
19.5 nM | 62% | Dose-dependent effect |  |  | O=C1Nc2ccccc2/C1=N/Nc1nc2ccccc2c(=O)n1-c1cccc(Br)c1 | 200000 nM |  |  | 
56.5 nM |  | Dose-dependent effect | 67% |  | Cc1ccc(-n2c(N/N=C3\C(=O)Nc4ccccc43)nc3ccccc3c2=O)cc1 | 10000 nM | Active | Active | 
8.64 nM | 62% | Dose-dependent effect |  |  | O=C(O)c1cccc(NC(=S)NNc2nc3ccccc3c(=O)n2-c2cccc(Br)c2)c1 | 150000 nM |  |  | 
17.4 nM | 48% | Dose-dependent effect |  |  | CCOc1ccc(-n2c(N/N=C3\C(=O)Nc4ccccc43)nc3ccccc3c2=O)cc1 | 80000 nM |  |  | 
 | 58% | Dose-dependent effect |  |  | O=C1Nc2ccccc2/C1=N/Nc1nc2ccccc2c(=O)n1-c1ccc(Cl)cc1 | 100000 nM |  |  | 
11.5 nM | 58% | Dose-dependent effect |  |  | CCOc1ccc(-n2c(NNC(=S)Nc3ccc(Cl)cc3)nc3ccccc3c2=O)cc1 | 250000 nM |  |  | 
975 nM |  | Dose-dependent effect |  | 48% | O=C(O)c1cccc(NC(=S)NNc2nc3ccccc3c(=O)n2-c2ccccc2)c1 | 180000 nM |  |  | 
 |  |  |  |  | CNc1cccc(NC(=O)NC2N=C(c3ccccn3)c3ccccc3N(CC(=O)C(C)(C)C)C2=O)c1 (stereo not drawn) |  |  |  | 0.1 nM
 |  |  |  |  | Cc1cccc(NC(=O)NC2N=C(c3ccccc3)c3ccccc3N(C)C2=O)c1 (stereo not drawn) | 1.8 nM |  |  | 
0.66 nM | 58% | Dose-dependent effect |  |  | CCOc1ccc(-n2c(NNC(=S)Nc3cccc(C(=O)O)c3)nc3ccccc3c2=O)cc1 | 280000 nM |  |  | 
